Experiments:
[1] = test system: OVCAR-3; assay: Antitumor activity against human ovarian OVCAR-3 cell lines.; format: functional, cell-based
Procedure, shortened: (§1)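 Cultured human tumor cells (melanoma UACC375, ovarian OVCAR3) under continuous drug exposure. Growth was read by sulforhodamine or MTT assay. Five concentrations per analogue, six determinations per concentration. IC50 values were derived from these.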

[2] = test system: A549; assay: Activity against A549 cancer cell line.; format: functional, cell-based; conditions: Homo sapiens
[3] = test system: MCF7; assay: Antitumor activity against human mammary carcinoma mitoxantrone-resistant […] breast cell line.; format: functional, cell-based
[4] = species: Rattus norvegicus; assay: Cardiotoxicity measured by the ATP/protein ratio compared with untreated controls using neonatal rat heart myocyte assay.; format: functional
Procedure, shortened: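 Neonatal rat heart myocytes exposed to drug for 1 h. The ATP/protein ratio was measured versus untreated control myocytes. IC50 is the concentration reducing this ratio to 50% of control.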

[5] = test system: UACC-375; assay: Antitumor activity against human melanoma UACC375 cell line.; format: functional, cell-based; procedure, shortened: as §1
[6] = test system: WiDr; assay: Activity against human colon carcinoma multi drug resistant (MDR)-WiDr cell line.; format: functional, cell-based
[7] = test system: L1210; assay: Antitumor activity against murine leukemia L1210 cell line.; format: functional, cell-based; conditions: Mus musculus
Procedure, shortened: (§2)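 Murine L1210 leukemia cells, sensitive or MDR subline, in culture. Continuous drug exposure during MTT assay. Five concentrations per analogue, six determinations per concentration. The IC50 was derived.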

[8] = test system: MCF7; assay: Antitumor activity against human mammary carcinoma doxorubicin-resistant […] breast cell line.; format: functional, cell-based
[9] = (§3) The quotient of the IC50 in the myocytes divided by the mean IC50 in the three cell lines; format: functional
Procedure, shortened: (§4)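 Calculated index: the myocyte IC50 divided by the mean IC50 across three tumor lines (sensitive L1210, melanoma UACC375, ovarian OVCAR3).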

[10] = test system: L1210; assay: Compound was tested for antitumor activity against l. Sensitive leukemia cell lines (L1210).; format: functional, cell-based; conditions: Mus musculus; procedure, shortened: as §2
[11] = test system: MCF7; assay: Antitumor activity against human mammary carcinoma sensitive […] breast cell line.; format: functional, cell-based
[12] = test system: WiDr; assay: Activity against human colon carcinoma sensitive WiDr cell line.; format: functional, cell-based
[13] = test system: L1210; assay: Antitumor activity against sensitive L1210 murine leukemia cell lines.; format: functional, cell-based; conditions: Mus musculus; procedure, shortened: as §2
[14] = test system: WiDr; assay: Compound was tested for antitumor activity against The compound tested for activity against Human colon carcinoma sensitive WiDr cell line.; format: functional, cell-based
[15] = as §3; format: ADME, cell-based; conditions: myocytes versus three cell lines; read-out: Toxicity ratio; procedure, shortened: as §4
[16] = test system: MCF7; assay: Compound was tested for antitumor activityHuman mammary carcinoma Doxorubicin resistant […] breast cell line.; format: functional, cell-based; conditions: Homo sapiens
[17] = test system: L1210; assay: Compound was tested for antitumor activity against Murine leukemia cell line (L1210).; format: functional, cell-based; conditions: Mus musculus; procedure, shortened: as §2

| SMILES | IC50 [1] | IC50 [2] | IC50 [3] | IC50 [4] | IC50 [5] | IC50 [6] | IC50 [7] | IC50 [8] | Toxicity ratio [9] | IC50 [10] | IC50 [11] | IC50 [12] | IC50 [13] | IC50 [14] | selectivity ratio [15] | IC50 [16] | IC50 [17] |
| --- | --- | --- | --- | --- | --- | --- | --- | --- | --- | --- | --- | --- | --- | --- | --- | --- | --- |
| CN(C)CCN1C(=O)c2cccc3cc4cc(O)ccc4c(c23)C1=O | 22 nM | 7.1 nM | 17 nM | 404 nM | 4 nM | 20 nM | 6.7 nM | 20 nM | 40.4 | 5.4 nM | 13 nM | 17 nM |  |  |  |  |  |
| CCOc1ccc2cc3cccc4c3c(c2c1)C(=O)N(CCN(C)C)C4=O | 77 nM | 61 nM | 15 nM | 11300 nM | 77 nM | 120 nM | 50 nM | 100 nM | 188 |  | 32 nM |  | 25 nM | 100 nM |  |  |  |
| CN(C)CCN1C(=O)c2cccc3cc4c(Cl)cccc4c(c23)C1=O | 39 nM | 22 nM | 19 nM | 1030 nM | 77 nM | 110 nM | 18 nM | 80 nM |  |  | 60 nM | 20 nM |  |  | 22.8 |  |  |
| CN(C)CCN1C(=O)c2c(O)ccc3cc4ccccc4c(c23)C1=O | 5500 nM | 820 nM | 1500 nM | > 135000 nM | 7550 nM | 4700 nM |  |  | >20 |  | 1200 nM | 2220 nM | 6740 nM |  |  | 2800 nM | 14800 nM |
